Experiment [1] deals with Huntingtin (Homo sapiens), P42858 [UNDEFINED MUTATION]. Nature of the experiment: Inhibition of TEV protease-induced 6His-GST tagged huntingtin polyQ 103 mutant (unknown origin) aggregation expressed in Escherichia coli BL21(DE3) assessed as relative fluorescence unit at 1:1 molar ratio incubated for 16 hrs by ThT fluorescence based spectrophotometer analysis (reference value: 1235 a.u.). The essentials:
(§1)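 Aggregation started by TEV protease addition, with ThT readings beginning right after cleavage. Peptide added equimolar (1:1) to each Htt protein. Fluorescence was followed at 37 °C for at least 16 h, with excitation at 438 nm and emission at 495 nm. The end-point value at 16 h is averaged over triplicates.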

For experiment [2] the test system is unchanged. The experiment in a line: Inhibition of TEV protease-induced 6His-GST tagged huntingtin polyQ 46 mutant (unknown origin) aggregation expressed in Escherichia coli BL21(DE3) assessed as relative fluorescence unit at 1:1 molar ratio incubated for 16 hrs by ThT fluorescence based spectrophotometer analysis (reference value: 692 a.u.). The essentials:
as §1

The test system is the same in experiment [3]. Nature of the experiment: Inhibition of TEV protease-induced 6His-GST tagged wildtype huntingtin polyQ 25 (unknown origin) aggregation expressed in Escherichia coli BL21(DE3) assessed as relative fluorescence unit at 1:1 molar ratio incubated for 16 hrs by ThT fluorescence based spectrophotometer analysis (reference value: 666 a.u.). The essentials:
as §1

For experiment [4] the test system is unchanged. Nature of the experiment: Inhibition of TEV protease-induced 6His-GST tagged huntingtin polyQ 103 mutant (unknown origin) aggregation assessed as reduction of spherical oligomers at 10 uM measured immediately by AFM imaging analysis. The essentials:
(§2)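 AFM imaging of Htt aggregates after TEV cleavage. Fibrils were allowed to grow for 2 h, then peptide or nothing (control) was added, defining t = 0 h. Images were taken over 0–24 h and scored for spherical oligomers, individual fibrils, branching and aggregate clusters.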

The test system is the same in experiment [5]. Nature of the experiment: Inhibition of TEV protease-induced 6His-GST tagged huntingtin polyQ 103 mutant (unknown origin) aggregation assessed as reduction in individual fibrils at 10 uM measured immediately by AFM imaging analysis. The essentials: as §2
Experiment [6] shares this test system. The experiment in a line: Inhibition of TEV protease-induced 6His-GST tagged huntingtin polyQ 46 mutant (unknown origin) aggregation assessed as reduction of spherical oligomers at 10 uM measured immediately by AFM imaging analysis. The essentials: as §2
The test system is the same in experiment [7]. The experiment in a line: Inhibition of TEV protease-induced 6His-GST tagged huntingtin polyQ 103 mutant (unknown origin) aggregation assessed as decrease in fibril clustering at 10 uM measured after 24 hrs by AFM imaging analysis. The essentials: as §2
Experiment [8] shares this test system. The experiment in a line: Inhibition of TEV protease-induced 6His-GST tagged huntingtin polyQ 103 mutant (unknown origin) aggregation assessed as decrease in fibril length at 10 uM measured after 2 to 12 hrs by AFM imaging analysis. The following applies: time 2-12 hrs.
Experiment [9] shares this test system. Nature of the experiment: Inhibition of TEV protease-induced 6His-GST tagged huntingtin polyQ 103 mutant (unknown origin) aggregation assessed as decrease in fibril length at 10 uM incubated for 24 hrs by AFM imaging analysis relative to control. Further details: scale not given: the % may be the effect or the level left. The essentials:
(§3)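 AFM imaging of Htt fibrils grown for 2 h after TEV cleavage in TEV cleavage buffer (pH 8.0). Peptide was then added, defining t = 0 h. Fibril length was measured at 0, 4, 8 and 24 h and reported as the mean length of 100 fibrils with standard deviation at each time point.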

Experiment [10] has the same test system. The experiment in a line: Inhibition of TEV protease-induced 6His-GST tagged huntingtin polyQ 46 mutant (unknown origin) aggregation assessed as decrease in fibril length at 10 uM incubated for 24 hrs by AFM imaging analysis relative to control. Further details: scale not given: the % may be the effect or the level left. The essentials: as §3
The test system is the same in experiment [11]. Nature of the experiment: Inhibition of TEV protease-induced 6His-GST tagged wildtype huntingtin polyQ 25 (unknown origin) aggregation assessed as decrease in fibril length at 10 uM incubated for 24 hrs by AFM imaging analysis relative to control. Further details: scale not given: the % may be the effect or the level left. The essentials:
as §3

Experiment [12] shares this test system. Nature of the experiment: Inhibition of TEV protease-induced 6His-GST tagged huntingtin polyQ 103 mutant (unknown origin) aggregation assessed as decrease in fibril branching at 10 uM measured after 4 to 24 hrs by AFM imaging analysis. The following applies: time 4-24 hrs. The essentials:
as §2

Experiment [13] shares this test system. Nature of the experiment: Inhibition of TEV protease-induced 6His-GST tagged huntingtin polyQ 103 mutant (unknown origin) aggregation assessed as isolated fibrils at 10 uM measured after 4 to 8 hrs by AFM imaging analysis. The following applies: time 4-8 hrs.
For experiment [14] the test system is unchanged. The experiment in a line: Inhibition of TEV protease-induced 6His-GST tagged huntingtin polyQ 46 mutant (unknown origin) aggregation assessed as decrease in fibril length at 10 uM measured after 2 to 12 hrs by AFM imaging analysis. The following applies: time 2-12 hrs.
For experiment [15] the test system is unchanged. The experiment in a line: Inhibition of TEV protease-induced 6His-GST tagged huntingtin polyQ 46 mutant (unknown origin) aggregation assessed as decrease in individual fibers at 10 uM measured after 2 to 24 hrs by AFM imaging analysis. The following applies: time 2-24 hrs. The essentials: as §2
Experiment [16] has the same test system. Nature of the experiment: Inhibition of TEV protease-induced 6His-GST tagged huntingtin polyQ 103 mutant (unknown origin) aggregation assessed as decrease in individual fibers at 10 uM measured after 2 to 24 hrs by AFM imaging analysis. The following applies: time 2-24 hrs. The essentials:
as §2

For experiment [17] the test system is unchanged. The experiment in a line: Inhibition of TEV protease-induced 6His-GST tagged wildtype huntingtin polyQ 25 (unknown origin) aggregation assessed as decrease in individual fibers at 10 uM measured after 2 to 24 hrs by AFM imaging analysis. The following applies: time 2-24 hrs. The essentials:
as §2

The test system is the same in experiment [18]. Nature of the experiment: Inhibition of TEV protease-induced 6His-GST tagged wildtype huntingtin polyQ 25 (unknown origin) aggregation assessed as reduction of spherical oligomers at 10 uM measured immediately by AFM imaging analysis.

Molecules are shown by their SMILES. The source made the active and inactive calls. The rule behind the calls is not given here.

Huntingtin (Homo sapiens), P42858 [UNDEFINED MUTATION], sequence (P42858 whole entry, looked up, change not shown): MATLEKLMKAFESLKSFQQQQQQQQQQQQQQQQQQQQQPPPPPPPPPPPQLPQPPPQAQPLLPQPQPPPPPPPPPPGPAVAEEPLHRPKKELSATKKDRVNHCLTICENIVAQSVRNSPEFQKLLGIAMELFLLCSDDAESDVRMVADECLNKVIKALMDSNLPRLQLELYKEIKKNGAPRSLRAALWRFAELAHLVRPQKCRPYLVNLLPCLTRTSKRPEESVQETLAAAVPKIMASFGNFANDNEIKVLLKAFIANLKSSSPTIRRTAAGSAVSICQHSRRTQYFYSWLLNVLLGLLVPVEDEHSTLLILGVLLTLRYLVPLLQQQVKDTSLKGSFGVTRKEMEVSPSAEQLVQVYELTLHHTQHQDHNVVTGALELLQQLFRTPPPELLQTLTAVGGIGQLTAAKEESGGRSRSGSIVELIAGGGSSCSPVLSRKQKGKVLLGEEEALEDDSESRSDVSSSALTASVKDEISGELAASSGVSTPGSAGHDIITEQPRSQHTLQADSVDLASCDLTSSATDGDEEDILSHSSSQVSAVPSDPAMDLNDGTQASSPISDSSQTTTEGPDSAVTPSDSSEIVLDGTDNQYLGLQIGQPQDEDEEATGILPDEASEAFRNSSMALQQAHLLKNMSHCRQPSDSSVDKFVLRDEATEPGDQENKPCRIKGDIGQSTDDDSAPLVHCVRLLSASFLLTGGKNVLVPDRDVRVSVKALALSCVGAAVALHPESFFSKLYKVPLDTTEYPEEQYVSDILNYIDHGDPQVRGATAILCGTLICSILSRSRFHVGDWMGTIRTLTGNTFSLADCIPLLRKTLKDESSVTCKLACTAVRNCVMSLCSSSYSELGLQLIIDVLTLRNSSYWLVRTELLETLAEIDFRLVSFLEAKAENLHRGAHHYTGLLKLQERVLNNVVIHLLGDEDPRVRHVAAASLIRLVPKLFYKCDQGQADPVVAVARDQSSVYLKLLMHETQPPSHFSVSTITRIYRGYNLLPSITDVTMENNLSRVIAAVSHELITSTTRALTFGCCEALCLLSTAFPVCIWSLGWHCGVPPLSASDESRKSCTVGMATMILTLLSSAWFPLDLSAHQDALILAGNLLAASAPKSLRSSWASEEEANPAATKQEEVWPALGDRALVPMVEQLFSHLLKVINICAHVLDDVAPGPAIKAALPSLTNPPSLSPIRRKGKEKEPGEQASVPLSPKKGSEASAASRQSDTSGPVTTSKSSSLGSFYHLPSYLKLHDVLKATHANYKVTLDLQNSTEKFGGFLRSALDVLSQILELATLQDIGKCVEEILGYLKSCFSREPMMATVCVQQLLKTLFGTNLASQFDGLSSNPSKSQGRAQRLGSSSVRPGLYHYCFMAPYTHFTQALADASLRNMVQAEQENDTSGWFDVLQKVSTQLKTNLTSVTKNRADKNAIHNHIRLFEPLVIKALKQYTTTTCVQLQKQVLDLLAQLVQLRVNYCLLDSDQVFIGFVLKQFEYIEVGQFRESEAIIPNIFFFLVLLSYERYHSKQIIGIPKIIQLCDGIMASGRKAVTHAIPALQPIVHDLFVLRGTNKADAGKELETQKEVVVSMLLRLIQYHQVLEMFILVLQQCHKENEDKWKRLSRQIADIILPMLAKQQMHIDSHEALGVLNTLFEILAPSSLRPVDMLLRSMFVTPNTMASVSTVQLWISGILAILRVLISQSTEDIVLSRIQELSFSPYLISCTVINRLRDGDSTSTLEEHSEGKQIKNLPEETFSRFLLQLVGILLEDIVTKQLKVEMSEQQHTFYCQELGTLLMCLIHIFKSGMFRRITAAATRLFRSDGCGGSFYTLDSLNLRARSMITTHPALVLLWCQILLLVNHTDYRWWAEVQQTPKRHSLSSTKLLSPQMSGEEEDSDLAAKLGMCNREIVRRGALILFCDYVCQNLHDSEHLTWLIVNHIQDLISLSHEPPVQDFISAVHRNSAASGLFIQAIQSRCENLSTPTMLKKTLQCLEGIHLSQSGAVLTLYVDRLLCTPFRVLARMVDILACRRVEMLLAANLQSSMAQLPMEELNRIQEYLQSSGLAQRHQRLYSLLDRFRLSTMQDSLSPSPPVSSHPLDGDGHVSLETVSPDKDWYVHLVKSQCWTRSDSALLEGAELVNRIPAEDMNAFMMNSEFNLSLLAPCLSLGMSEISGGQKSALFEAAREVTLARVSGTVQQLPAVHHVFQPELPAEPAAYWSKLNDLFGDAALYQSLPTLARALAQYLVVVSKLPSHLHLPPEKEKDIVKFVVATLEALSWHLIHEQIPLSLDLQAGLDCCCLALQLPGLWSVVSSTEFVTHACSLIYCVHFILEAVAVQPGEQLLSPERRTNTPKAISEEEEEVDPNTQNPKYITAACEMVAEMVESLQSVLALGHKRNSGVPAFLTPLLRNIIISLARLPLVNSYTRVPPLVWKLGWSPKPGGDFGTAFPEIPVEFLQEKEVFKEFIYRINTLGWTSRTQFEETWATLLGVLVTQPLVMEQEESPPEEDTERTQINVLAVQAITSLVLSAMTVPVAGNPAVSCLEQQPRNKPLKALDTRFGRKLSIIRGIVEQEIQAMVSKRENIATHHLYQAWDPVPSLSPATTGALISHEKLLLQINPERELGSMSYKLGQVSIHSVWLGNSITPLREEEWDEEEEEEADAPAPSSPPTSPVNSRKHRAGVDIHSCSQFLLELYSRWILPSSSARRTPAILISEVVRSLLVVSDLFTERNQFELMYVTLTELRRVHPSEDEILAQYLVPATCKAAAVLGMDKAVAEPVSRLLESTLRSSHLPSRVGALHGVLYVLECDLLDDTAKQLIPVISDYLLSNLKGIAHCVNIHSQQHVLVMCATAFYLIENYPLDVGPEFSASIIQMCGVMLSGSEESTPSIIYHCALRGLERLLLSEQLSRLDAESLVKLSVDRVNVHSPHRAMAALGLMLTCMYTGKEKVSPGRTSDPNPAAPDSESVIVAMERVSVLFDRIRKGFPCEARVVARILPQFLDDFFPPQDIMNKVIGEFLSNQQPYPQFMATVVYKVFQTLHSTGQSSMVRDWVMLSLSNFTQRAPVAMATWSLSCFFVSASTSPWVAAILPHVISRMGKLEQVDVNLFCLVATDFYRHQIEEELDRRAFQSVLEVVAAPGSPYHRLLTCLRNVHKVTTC

For `CC(C)C[C@H](NC(=O)CNC(=O)[C@H](CC(C)C)NC(=O)[C@H](CO)NC(=O)[C@H](CC(N)=O)NC(=O)[C@H](C)NC(=O)CNC(=O)[C@H](Cc1c[nH]cn1)NC(=O)[C@@H](N)Cc1c[nH]cn1)C(=O)N[C@H](C(=O)N[C@@H](CCC(N)=O)C(=O)N[C@@H](CO)C(=O)O)C(C)C`, the RFU is 564 a.u in [1], 357 a.u in [2] and 424 a.u in [3]. Moreover, the inhibition entry in [4], in experiment [5], in [6] and in experiment [18] was “inactive” in each case. Also, the inhibition entry in [7], in experiment [8], in experiment [12], in experiment [13], in experiment [14] and in experiment [15] was “Active” each time. The inhibition result in experiment [16] and in [17] was “Active” each time. Further, the Activity in [9] came to 36.7%; in experiment [10], 24.9%; in [11], 42.9%.
With `CSCC[C@H](NC(=O)[C@@H](N)Cc1c[nH]c2ccccc12)C(=O)N[C@@H](Cc1ccccc1)C(=O)N1CCC[C@H]1C(=O)N[C@@H](CO)C(=O)N[C@@H](CC(C)C)C(=O)N[C@@H](CCCCN)C(=O)N[C@@H](CC(C)C)C(=O)N[C@@H](CC(C)C)C(=O)N[C@@H](CC(=O)O)C(=O)N[C@@H](Cc1ccc(O)cc1)C(=O)N[C@@H](Cc1c[nH]cn1)C(=O)O`, the figures for the RFU in experiment [1], in experiment [2] and in experiment [3] were 431 a.u, 634 a.u and 552 a.u, respectively. Besides, the inhibition result in [4], in experiment [5], in [6] and in [18] was “inactive” throughout. In addition, the inhibition result in experiment [7], in experiment [8], in [12], in experiment [13], in [14] and in experiment [15] was “Active” each time. In addition, the inhibition result in experiment [16] and in experiment [17] was “Active” each time. Further, the Activity in experiment [9] is 28%; in [10], 17.3%; in experiment [11], 25.6%.
With `CSCC[C@H](NC(=O)[C@H](CO)NC(=O)[C@H](Cc1c[nH]cn1)NC(=O)[C@H](CC(C)C)NC(=O)CNC(=O)[C@@H](N)Cc1c[nH]cn1)C(=O)N[C@@H](Cc1c[nH]cn1)C(=O)N[C@@H](CC(N)=O)C(=O)N[C@@H](CCCCN)C(=O)N[C@@H](CC(C)C)C(=O)N[C@@H](CC(C)C)C(=O)N[C@@H](CCC(N)=O)C(=O)N[C@H](C(=O)O)[C@@H](C)O`, the values for the RFU in experiment [1], in [2] and in experiment [3] were 433 a.u, 500 a.u and 459 a.u, respectively. For the same compound, the inhibition result in experiment [4], in [5], in [6] and in [18] was “inactive” in each case. For the same compound, the inhibition result in experiment [7], in experiment [8], in experiment [12], in experiment [13], in [14] and in experiment [15] was “Active” throughout. Further, the inhibition result in [16] and in experiment [17] was “Active” each time. The Activity was determined as 22.7% in experiment [9], 17.6% in experiment [10] and 38.3% in experiment [11].

Source of the values: ChEMBL document CHEMBL5390313, “Highly Potent Peptide Therapeutics To Prevent Protein Aggregation in Huntington's Disease” (ACS Med Chem Lett, 2023).
